CTSL1 counter = cathepsin L1 inhibition, PFM18AAP counter-screen | recombinant F. hepatica cathepsin L1, Z-Leu-Arg-MCA fluorescence | inhibition, % at 5.96 µM | hit rate 0.49% among 300,000 | AID 1906;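 active = inhibition above the mean of all tested compounds plus 3 SD, set per screening campaign, cut at about 17% in these data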;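 also: 0% = plate median of test compound wells and 100% = 1 µM Z-Phe-Ala-diazomethylketone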
pCIP destab = p/CIP protein destabilization | Q05BA5 | F442A p/CIP-EGFP cells, EGFP fluorescence, 16 h | decrease of EGFP signal, % at 10 µM | hit rate 0.01% among 290,000;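 active = EGFP signal decrease of at least 30% at 10 µM or well 3 SD below plate mean, unless failing retest; inactive = the rest, including hits failing retest or dose response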
Arrestin-AP2 inh = blocks beta-arrestin peptide binding to AP2 adaptin | FITC-arrestin peptide / GST-AP2 beads, flow cytometry; AP2 beta2 appendage carries R879A mutation | inhibition, % at 10 µM | hit rate 0.31% among 340,000;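 active = inhibition above a set limit, near 3 SD of compounds lacking own fluorescence, cut at about 54% in these data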;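 also: plate controls were DMSO wells for no effect and 5 µM unlabelled arrestin peptide for full effect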
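System: GST-AP2 R879A glutathione beads. Medium: PBS with 0.05% Tween 20 and 0.1% BSA. Also added: FITC-arrestin peptide, 50 nM. Incubation: 12 min plus 1 h, RT. Measured by: high-throughput flow cytometry of beads, ex 488, em 535 nm. Evaluation: percent drop in bead-associated FITC signal.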
Hep lipid drop = hepatic lipid droplet formation modulation. hit rate 0.4% among 240,000. inhibition, % at 6.5 µM. AML12 mouse hepatocytes, oleate lipid droplets, BODIPY imaging;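 active = lipid droplet intensity inhibited by at least 50%, with more than 500 cells counted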
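Material – mouse AML12 hepatocyte cell line, fixed after treatment · Compound dosing – one dose, 6.5 µM compound · Times – compound with oleate, overnight · Measured by – Image-based BODIPY and DAPI two-channel analysis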
Lipid drop inh = hepatic lipid droplet formation inhibition, confirmed | AID 463183 | AML12 mouse hepatocytes, BODIPY lipid droplet imaging; droplets induced with 100 µM oleic acid | inhibition, % at 5.2 µM | shares compounds with Hep lipid drop | hit rate 65% among 870;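 active = inhibition of lipid droplet metric at least 50%, with more than 300 cells in each of four replicates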;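 also: plate controls were DMSO with oleic acid for no effect and 5 µM Triacsin-C for full effect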
AML12 tox img = toxic to AML12 mouse hepatocytes in counter-screen; shares compounds with Hep lipid drop; DAPI nuclear morphology cytotoxicity imaging; hits give high values; cells fed 100 µM oleate overnight; z-score at 5 µM; hit rate 3% among 870; AID 463200; in the data active = z-score above about 6.3;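 also: compound exposure lasted overnight at 37 °C before fixation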
AML12 tox conf = confirmation of cytotoxicity in AML12 mouse hepatocytes; shares compounds with Hep lipid drop; AML12 mouse hepatocyte viability, ATP luminescence; cells loaded with 100 µM oleic acid; cytotoxicity, % at 50 µM; 530 tested, under 10 active; AID 463219;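 active = cytotoxicity above 50% in each of four replicates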;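 also: compound exposure lasted overnight at 37 °C before the ATP read; 0% = DMSO-treated cells and 100% = wells with no cells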
Active calls of the source: *; . = no result shown. Sampled rows, rich in hits. Any-hit rate of the full collection: about 1%.

SMILES | CTSL1 counter | pCIP destab | Arrestin-AP2 inh | Hep lipid drop | Lipid drop inh | AML12 tox img | others
CCOC(=O)C1=C(C)NC(=O)NC1/C=C/c1ccccc1 (stereo not drawn) | -1 | -8 | -8 | 62* | 24 | -0.43
CCOC(=O)c1nn(-c2ccccc2)c(=O)c2c(N)scc12 | 2 | -20 | -4 | . | . | .
Cn1c(CNC(=O)c2cccs2)n[nH]c1=S | 2 | -11 | -3 | 17 | . | .
CCOc1ccccc1NC(=O)N1CCC(C(=O)c2ccc(F)cc2)CC1 | 3 | -8 | -1 | 59* | 95* | 0.0025 | AML12 tox conf=13
O=C(c1ccc(S(=O)(=O)Nc2cccc(C(F)(F)F)c2)cc1)N1CCOCC1 | 1 | -4 | -15 | 58* | 90* | 0.61 | AML12 tox conf=18
CCOc1ccc(NC(=O)CN(C)c2ccc(S(=O)(=O)N(C(C)C)C(C)C)cn2)cc1OCC | 0 | -2 | 13 | 52* | 84* | 0.016 | AML12 tox conf=38
O=C(NCC1COc2ccccc2O1)c1cc(S(=O)(=O)N2CCOCC2)ccc1F (stereo not drawn) | . | . | -13 | . | . | .
CCOC(=O)CC(C(=O)OCC)P(=O)(c1ccccc1)c1ccccc1 (stereo not drawn) | -5 | -18 | 21 | . | . | .
CCOc1cc(C(=O)OCC(=O)Nc2cc(C)on2)ccc1OCC(C)C | 3 | 10 | 9 | 16 | . | .
Cc1nnc(NC(=O)CSc2nc3ccccc3o2)s1 | -2 | 4 | 2 | -6 | . | .
CC(C)C12NC(=O)NC(=O)N1CCS2 (stereo not drawn) | . | . | 11 | . | . | .
O=C(CSc1nc(-c2ccco2)cc(C(F)(F)F)n1)Nc1ccc(C(=O)N2CCOCC2)cc1 | -2 | -5 | 10 | 59* | 90* | -0.19 | AML12 tox conf=9
O=C(NC1CCCc2c1cnn2-c1cc(F)cc(F)c1)c1ccccn1 (stereo not drawn) | -1 | -2 | 3 | 64* | 100* | 0.75 | AML12 tox conf=12
COc1ccc(Cl)cc1NC(=O)Nc1ccc(C(=O)N2CCCC2)cc1 | 1 | -1 | -9 | 56* | 77* | -0.61 | AML12 tox conf=18
O=C(NCCNC(=O)c1ccccc1)c1ccccc1 | -3 | -5 | -13 | -11 | . | .
CCn1c(=O)c2cc(C(=O)N(C)CC(OC)OC)sc2c2ccccc21 | -1 | 2 | 17 | 10 | . | .
O=c1cc(-c2ccc([N+](=O)[O-])cc2)c2cc3c(cc2[nH]1)OCCO3 | 0 | 2 | -7 | 1 | . | .
O=[N+]([O-])c1ccc(-c2cc(-c3ccncc3)nc3ccc4ccccc4c23)cc1 | . | 0 | 12 | . | . | .
O=C(CC(c1ccccc1)C1CCCCC1=O)c1ccco1 (stereo not drawn) | 4 | 1 | -6 | -6 | . | .
COc1ccc(C(C(=O)NC(C)(C)C)N(CC2CCCO2)C(=O)CCC(=O)Nc2cc(C)on2)cc1 (stereo not drawn) | 4 | -1 | 13 | 58* | 90* | -0.95 | AML12 tox conf=0
Cc1nc2sccn2c(=O)c1S(=O)(=O)N1CCN(c2cccc(C(F)(F)F)c2)CC1 | 6 | -2 | 31 | -12 | . | .
COc1ccc(C)cc1NC(=O)C/C(C)=N/NC(=O)Cc1cccc2ccccc12 | -4 | -4 | 8 | 72* | 70* | -0.61 | AML12 tox conf=11
O=c1[nH]cnc2sc3c(c12)CCN(Cc1ccccc1)C3 | -1 | -12 | 0 | 55* | 24 | -0.011
CCOc1ccc(CCNC(=O)Cn2c(-c3nonc3N)nc3ccccc32)cc1OCC | 1 | 0 | 20 | 75* | 101* | 0.99 | AML12 tox conf=25
N/C(CS(=O)(=O)c1ccccn1)=N\OC(=O)c1ccc(Cl)cc1 | -2 | -6 | -12 | 0 | . | .
SMILES | CTSL1 counter | pCIP destab | Arrestin-AP2 inh | Hep lipid drop | Lipid drop inh | AML12 tox img | others
CCOc1ccc(CCNC(=O)CCCn2c(=O)c3cccn3c3cccnc32)cc1OCC | 1 | 0 | 38 | 69* | 88* | -1 | AML12 tox conf=4
CCOc1ccc(CCNC(=O)Cn2nc(C)n3cccc3c2=O)cc1OCC | 1 | -12 | 3 | 79* | 104* | -0.084 | AML12 tox conf=17
O=c1c2ccccc2sn1-c1ccc(S(=O)(=O)N2CCCCC2)cc1 | -6 | . | 8 | . | . | .
CSC1=NCCN1S(=O)(=O)c1ccc(Cl)cc1 | -4 | 4 | 6 | 14 | . | .
COC(C(=O)Nc1ccnn1C1CCN(C(=O)c2ccc(C)cc2)CC1)c1ccccc1 (stereo not drawn) | -1 | -4 | 19 | -9 | . | .
COc1ccc(CCNC(=O)CC(c2ccccc2)c2cc(C)ccc2O)cc1OC (stereo not drawn) | 7 | -12 | 4 | 53* | 30 | 0.95
CCOc1ccc(CCNC(=O)Nc2cccc(OC)c2)cc1OCC | -1 | -12 | -7 | 125* | 110* | -0.61 | AML12 tox conf=9
O=C(NCCc1ccccc1)N1CCCC(CNS(=O)(=O)Cc2ccccc2)C1 (stereo not drawn) | 3 | 7 | 41 | -11 | . | .
C=C(C)[C@@H]1CCC2(C(=O)O)CC[C@]3(C)[C@H](CC[C@@H]4[C@@]5(C)CCC(=O)C(C)(C)[C@@H]5CC[C@]43C)[C@@H]12 (stereo partly drawn) | 3 | -4 | 1 | 8 | . | .
C/C(=N/NC(=O)CNC(=O)c1ccco1)c1ccco1 | -2 | 1 | 12 | -1 | . | .
CN(Cc1cccs1)C(=O)c1cc(S(=O)(=O)N2CCOCC2)ccc1N1CCCC1 | . | . | 34 | . | . | .
COc1c(C)cc(Br)cc1C(=O)Nc1cccc(NC(=O)c2ccco2)c1 | 1 | -1 | 25 | 60* | 97* | 0.26 | AML12 tox conf=1
Cc1ccc(CNC(=O)CCc2c(C)nc3c(c(C)nn3-c3ccc(C)cc3)c2C)cc1 | 1 | 9 | -1 | 2 | . | .
Cc1ccc(C(C(=O)NC(C)(C)C)N(Cc2ccco2)C(=O)CCC(=O)Nc2ccccn2)cc1 (stereo not drawn) | 1 | -2 | 12 | 50* | 44 | 0.56
Cc1ccc(OCCCC(=O)ON=C(N)c2ccccc2C)cc1 | . | . | 0 | . | . | .
Cc1c(Cl)sn(-c2ccc(Cl)cc2)c1=O | . | -9 | 5 | 59* | -13 | 11*
CN(C)S(=O)(=O)c1ccc(Cl)c(NC(=O)COC(=O)CN2C(=O)NC(C)(C)C2=O)c1 | -19 | -15 | 30 | 0 | . | .
O=c1ccc2cc3c([nH]c4ccc(Br)cc43)oc-2c1O | 6 | -15 | 72* | -20 | . | .
